EphB4 ephrin blk: EphB4-ephrin-B2 interaction antagonists, primary screen, biochemical, TNYL-RAW peptide probe, fluorescence polarization; EphB4 LBD / TNYL-RAW-Alexa532 peptide; inhibition, % at 7 µM; hit rate 0.15% among 97,000;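 active = inhibition above the screen-wide mean inhibition plus 3 SD, cut at about 15% in these data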;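 note: 0% = DMSO wells and 100% = excess unlabeled TNYL-RAW peptide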
PLK1 PBD inh: Plk1 polo box domain binding inhibitors, primary screen, biochemical, fluorescence polarization; Serine/threonine-protein kinase PLK1 (Homo sapiens), P53350; Plk1 PBD phosphopeptide binding; inhibition, %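 (tested at about 20 µM)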; hit rate 0.13% among 97,000; AID 693, 2007; in the data active = inhibition above about 34%, passing the limit was not always enough
Target sequence (P53350 whole entry, looked up, the tested form may be a part): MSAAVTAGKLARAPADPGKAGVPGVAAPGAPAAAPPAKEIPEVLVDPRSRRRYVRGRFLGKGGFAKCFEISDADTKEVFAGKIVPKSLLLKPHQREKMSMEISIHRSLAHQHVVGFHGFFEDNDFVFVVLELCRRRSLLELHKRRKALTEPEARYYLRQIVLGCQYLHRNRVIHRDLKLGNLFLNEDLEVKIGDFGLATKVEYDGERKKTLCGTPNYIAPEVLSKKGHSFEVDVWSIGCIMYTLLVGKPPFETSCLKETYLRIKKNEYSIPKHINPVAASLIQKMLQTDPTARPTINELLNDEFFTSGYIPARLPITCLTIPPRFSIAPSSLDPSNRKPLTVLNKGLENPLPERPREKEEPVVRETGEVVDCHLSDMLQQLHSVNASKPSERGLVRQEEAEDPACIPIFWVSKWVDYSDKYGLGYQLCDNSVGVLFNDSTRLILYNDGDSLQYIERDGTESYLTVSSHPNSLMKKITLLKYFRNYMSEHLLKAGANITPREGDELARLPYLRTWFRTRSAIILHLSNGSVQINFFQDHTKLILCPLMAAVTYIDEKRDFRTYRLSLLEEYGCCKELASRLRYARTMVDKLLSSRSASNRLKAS
PostGolgi yeast: phenotypic screen on post-Golgi transport, primary screen; post-Golgi transport phenotypic cell assay; inhibition, % at 10 µM; hit rate 0.9% among 98,000; AID 739, 2007;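 note: yeast cells grown in 1536-well plates; yeast grown about 18 h at 30C before absorbance read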
HIV Rev-RRE inh: HIV-1 Rev-RRE binding inhibitors, primary screen, biochemical, FRET, protein-RNA interaction; hit rate 0.79% among 97,000; inhibition, % at 8 µM; AID 704, 2007; Rev peptide-RRE RNA binding; P05866;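 active = inhibition above the screen-wide mean plus 3 SD, cut at about 35% in these data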;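 note: 0% = median DMSO wells and 100% = median Neomycin B control wells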
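Assay system: labelled RRE RNA duplex and labelled Rev peptide / Medium: HEPES pH 7.5 salt buffer with EDTA / Reagent: labelled Rev peptide / Schedule: 5 + 15 min at 25 °C / Signal: FRET, excitation 480 nm, emission 540 nm donor and 671 nm acceptor / Benchmarks: DMSO and neomycin B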
PostGolgi ctrl: growth inhibition of yeast control strain, primary screen, counter-screen for post-Golgi transport modulator project; efflux-deficient yeast background strain, growth absorbance A615, 16 h; inhibition, % at 10 µM; hit rate 5% among 98,000
PLK1 kinase inh: human PLK1 kinase inhibitors, primary screen, biochemical, TR-FRET. recombinant PLK1 kinase, TR-FRET peptide phosphorylation. inhibition, % at 10 µM. hit rate 0.53% among 97,000;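 active = inhibition of 50% or more in the single-concentration screen; inactive = inhibition below 50%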;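 note: 0% = DMSO max control and 100% = H-89 dihydrochloride min control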
The depositor's hits bear a star; [ ] = remark or other dose. Rows were chosen to be rich in hits. Some 6.4% of all compounds tested hit in one or more screens of this group. Cut-off read from the data, not from the text of the source, unless noted: active = inhibition above about 30%; inactive = the rest.

`Cc1cc(C)cc(N2C(=O)CC(n3ccnc3)C2=O)c1` (centres undefined) gave EphB4 ephrin blk 2, PLK1 PBD inh 2, PostGolgi yeast 5, HIV Rev-RRE inh 7, PostGolgi ctrl 32* and PLK1 kinase inh -7.
`COc1ccc(OC)c(-c2cc(C(=O)Nc3c(C)nn(Cc4ccc(Cl)cc4)c3C)no2)c1` gave EphB4 ephrin blk 4, PLK1 PBD inh 3, PostGolgi yeast -9, HIV Rev-RRE inh 0, PostGolgi ctrl 33* and PLK1 kinase inh -13.
`CCN1CCN(c2ncnc3c2sc(=S)n3-c2ccccc2)CC1` gave PostGolgi yeast 2 and PostGolgi ctrl 9.
For O=C(N/C=N/OCc1ccc(Cl)cc1Cl)NOCc1ncc(C(F)(F)F)cc1Cl the results were EphB4 ephrin blk -2, PLK1 PBD inh -4, PostGolgi yeast -4, HIV Rev-RRE inh 14, PostGolgi ctrl 34* and PLK1 kinase inh -13.
Screening O=S(=O)(Nc1ccccc1)c1ccc(F)cc1 returned EphB4 ephrin blk 0, PLK1 PBD inh -2, PostGolgi yeast 2, HIV Rev-RRE inh 12, PostGolgi ctrl 4 and PLK1 kinase inh -6.
O=c1cc(CN2CCC3(CC2)OCCO3)c2c(ccc3ccccc32)o1 was read as EphB4 ephrin blk -1, PLK1 PBD inh -35, PostGolgi yeast -5, HIV Rev-RRE inh 3, PostGolgi ctrl 9 and PLK1 kinase inh -8.
Screening S=C1NCCOCCOCCOCCOCCNC(=S)NCCOCCOCCOCCOCCN1 returned EphB4 ephrin blk 6, PLK1 PBD inh 9, HIV Rev-RRE inh -2 and PLK1 kinase inh -11.
Screening Clc1ccc(CSc2nnc(-c3ccncc3)o2)c(Cl)c1 returned EphB4 ephrin blk 1, PLK1 PBD inh 7, PostGolgi yeast 0, HIV Rev-RRE inh 10, PostGolgi ctrl 16 and PLK1 kinase inh 39.
`CC(C(=O)NCC1CCCO1)N(C(=O)c1snc(C(N)=O)c1N)c1cccc(F)c1` (centres undefined) gave EphB4 ephrin blk 4, PLK1 PBD inh -14, PostGolgi yeast -3, HIV Rev-RRE inh 4, PostGolgi ctrl 7 and PLK1 kinase inh 0.
For O=c1c2ccccc2nc(-c2ccoc2)n1CCc1ccccc1 the results were EphB4 ephrin blk 16*, PLK1 PBD inh 3, PostGolgi yeast -1, HIV Rev-RRE inh 11, PostGolgi ctrl 41* and PLK1 kinase inh -12.
For Cc1cc(C)n2nc(SC3CCCCN(C(=O)c4ccc(F)cc4)C3=O)nc2n1 (centres undefined) the results were EphB4 ephrin blk 19*, PLK1 PBD inh -15, PostGolgi yeast 1, HIV Rev-RRE inh 12, PostGolgi ctrl 15 and PLK1 kinase inh -9.
`c1ccc(OCCn2cnc3ccccc32)cc1` gave EphB4 ephrin blk 4, PLK1 PBD inh 11, PostGolgi yeast 12, HIV Rev-RRE inh 3, PostGolgi ctrl 34* and PLK1 kinase inh -17.
`CCOC(=O)c1cc2n(c1/N=C/N(C)C)-c1ccccc1C2=O` gave EphB4 ephrin blk 1, PLK1 PBD inh -60, PostGolgi yeast -8, HIV Rev-RRE inh 135*[fluorescence artefact?], PostGolgi ctrl 22 and PLK1 kinase inh -37.
Screening Cc1ccc2c(N)c(C(=O)N(c3ccccc3)c3ccccc3)sc2n1 returned EphB4 ephrin blk 3, PLK1 PBD inh -9, HIV Rev-RRE inh 6 and PLK1 kinase inh -3.
Screening CC(C)(C)C1=Nn2c(nnc2-c2ccccn2)SC1 returned EphB4 ephrin blk 2, PLK1 PBD inh -9, PostGolgi yeast 1, HIV Rev-RRE inh 7, PostGolgi ctrl 9 and PLK1 kinase inh 5.
Screening CCOC(=O)c1c(NC(=O)CN2CCCCC2)sc2c1CCN(C(=O)OCC)C2 returned EphB4 ephrin blk 4, PLK1 PBD inh -20, PostGolgi yeast 13, HIV Rev-RRE inh 7, PostGolgi ctrl 13 and PLK1 kinase inh 4.
`Cn1c(N2CCN(C(=O)Nc3ccc(C(F)(F)F)cc3)CC2)nc2ccccc21` gave EphB4 ephrin blk -7, PLK1 PBD inh 16, PostGolgi yeast -8, HIV Rev-RRE inh 10, PostGolgi ctrl 19 and PLK1 kinase inh -8.

High-throughput results as filed in PubChem BioAssay.
